Screening results as filed in PubChem.
Sampled rows, rich in hits. Any-hit rate of the full collection: about 4.7%.
MC4R barr agon = MC4R agonists recruiting beta-arrestin, primary screen, cell-based, luminescence, agonist arm of biased-ligand search; Melanocortin receptor 4 (Homo sapiens), P32245; actives 0.98% (n = 360,000); activation, % at 8.9 µM; U2OS MC4R beta-arrestin complementation; percent of melanotan II response, DMSO zero;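 active means activation above a per-plate cutoff, the mean activation of sample wells on that plate plus 3 SD, cut at about 8% in these data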
HTR2A ag = mouse Htr2a agonists via beta-arrestin recruitment, primary screen, cell-based, luminescence | activation, % at 7.6 µM | CHO-K1 mHTR2A beta-arrestin complementation; percent of 30 µM serotonin response | actives 0.66% (n = 360,000) | 5-hydroxytryptamine receptor 2A (Mus musculus), P35363;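 active means activation above a run cutoff, the mean activation of all tested compounds plus 3 SD, cut at about 14% in these data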;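 further: 0% = plate median of compound wells and 100% = 30 µM serotonin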
Target sequence (P35363 whole entry, looked up): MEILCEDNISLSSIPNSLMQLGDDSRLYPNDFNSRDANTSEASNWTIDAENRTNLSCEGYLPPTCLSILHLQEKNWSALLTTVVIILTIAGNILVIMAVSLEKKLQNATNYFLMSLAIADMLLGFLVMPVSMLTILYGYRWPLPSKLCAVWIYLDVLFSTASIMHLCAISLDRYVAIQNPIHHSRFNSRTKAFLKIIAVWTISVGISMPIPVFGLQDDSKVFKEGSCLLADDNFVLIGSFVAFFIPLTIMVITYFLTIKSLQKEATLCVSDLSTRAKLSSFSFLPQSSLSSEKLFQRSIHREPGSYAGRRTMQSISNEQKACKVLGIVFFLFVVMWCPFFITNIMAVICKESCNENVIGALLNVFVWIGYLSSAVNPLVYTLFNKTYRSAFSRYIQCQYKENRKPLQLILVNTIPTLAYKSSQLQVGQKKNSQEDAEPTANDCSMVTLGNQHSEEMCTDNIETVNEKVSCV
AHR activator = AHR activators, primary screen, cell-based, luminescence, luciferase reporter, human; Aryl hydrocarbon receptor (Homo sapiens), P35869; AHR-responsive luciferase reporter cells; activation, % at 5 µM; actives 2.5% (n = 320,000); in the data active means activation above about 47%;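 further: 0% = vehicle wells and 100% = reference agonist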
GAA850 FXN act = FXN promoter activators, primary screen, cell-based, luciferase luminescence, HEK293 lucGAA850. actives 0.56% (n = 360,000). HEK293 lucGAA850 FXN promoter luciferase reporter, 24 h; percent of 10 µM SAHA response. activation, % at 6 µM;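 active means activation above the average of all compounds screened plus 3 SD, cutoff fixed separately per campaign, cut at about 7.5% in these data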;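 further: 0% = DMSO wells and 100% = 10 µM SAHA wells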
MC4R antag cAMP = MC4R antagonists of cAMP signaling, primary screen, cell-based, TR-FRET, antagonist arm of biased-ligand search; actives 0.48% (n = 360,000); MC4R-expressing cells, MTII-stimulated cAMP, LANCE TR-FRET; Melanocortin receptor 4 (Homo sapiens), P32245; inhibition, % at 6.5 µM;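 active means inhibition above its plate's cutoff, the mean of tested wells on that plate plus 3 SD, cut at about 29% in these data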;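 further: 0% = Melanotan II alone and 100% = Melanotan II plus saturating MCL0020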
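material = U2OS cells stably expressing human melanocortin 4 receptor (MC4R) | also added = Melanotan II challenge | dosing = single nominal compound dose of 6.5 µM | detection = TR-FRET with Eu-cAMP and labeled anti-cAMP, 671 nm | replication = singlicate | timing = compound 30 min, challenge 1 h, detection 1 h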
GAA30 FXN cntr = GAA30 FXN promoter activators, confirmation, counter-screen for GAA850 frataxin promoter activator project, cell-based, luminescence, HEK293, lucGAA30, triplicate. shares compounds with GAA850 FXN act. activation, % at 6 µM. actives 66% (n = 1,900). HEK293 lucGAA30 FXN promoter luciferase, 24 h; DMSO = 0%, 5 µM ipriflavone = 100%;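 active means mean activation above the mean of solvent-only control wells plus 3 SD, cut at about 22% in these data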;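 further: counterscreen of GAA850 promoter hits where activity marks nonselective or luminescence artifacts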
FXN GAA850 conf = FXN GAA850 promoter activators in reporter cells, confirmation, cell-based, luminescence, HEK293 lucGAA850, triplicate; actives 86% (n = 1,900); activation, % at 6 µM; AID 588351, 2011; HEK293 lucGAA850 FXN promoter luciferase reporter, 24 h; 100% = activation by SAHA; shares compounds with GAA850 FXN act;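 active means mean activation above a set limit taken from the primary screen, cut at about 8% in these data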;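 further: 0% = DMSO wells and 100% = 10 µM SAHA wells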
Numbers without * were called inactive; . = not tested or not shown.

SMILES | MC4R barr agon | HTR2A ag | AHR activator | GAA850 FXN act | MC4R antag cAMP | GAA30 FXN cntr | FXN GAA850 conf
Cc1cc2c(cc1S(=O)(=O)Nc1cccc(C)c1C)n(C)c(=O)c(=O)n2C | 1 | 0 | -2 | -4 | 5 | . | .
Brc1ccc2c(c1)-c1ccccc1C1=NCCN12 | -1 | 1 | . | 24* | -6 | 11 | 130*
COc1ccc(CC(=O)O/N=C(\N)c2ccccc2)cc1OC | 1 | -5 | 29 | 6 | -2 | . | .
Cn1c(NC(=S)Nc2ccccc2)nc2ccccc21 | -1 | -3 | 60* | 8.2* | -5 | 85* | 27*
O=C(N/N=C/c1ccccn1)c1cccc([N+](=O)[O-])c1 | -2 | 0 | 2 | 9.2* | 1 | -38 | 7
c1ccc2c(c1)CCN(c1ncnc3c1[nH]c1ccccc13)C2 | -2 | 1 | -13 | -5 | 9 | . | .
COc1ccccc1-c1ccc2c(c1)C(C)(Cc1ccc(F)c(Cl)c1)C(=O)N2 (stereo not drawn) | -1 | 9 | . | 13* | -5 | 9 | 8.5*
COc1ccc(-c2nnc(SCC(=O)N3CCOCC3)o2)cc1 | 0 | 5 | 7 | 7.7* | -5 | 101* | 30*
Cc1ccc(Oc2nc(-c3ccccc3)ncc2S(=O)(=O)c2ccc(C)cc2)cc1 | -3 | -8 | 1 | -1 | 1 | . | .
CC(C)(C)N1C(=O)[C@H]2[C@@H](c3ccc(Br)cc3)N3C(=O)N(c4cccc(F)c4)C(=O)[C@@]3(C)[C@H]2C1=O | -1 | 2 | 0 | 8.8* | 10 | 34* | 18*
CS(=O)(=O)c1ncc(Cl)c(C(=O)Nc2ccc(OC(F)F)cc2)n1 | -2 | -3 | 12 | 68* | 12 | -76 | -19
CN1CCN(c2cccc3c2S(=O)(=O)N[C@@H](Cc2ccccc2)CO3)CC1 | . | 0 | . | . | . | . | .
O=C(O)c1ccc(N/N=C/c2ccc(-c3ccccc3)cc2)cc1 | 0 | -3 | . | 8.7* | 2 | 88* | 31*
CC(=S)/C=C1\Sc2ccccc2N1C | -2 | -5 | 0 | -2 | -5 | . | .
O=C1c2cccc3c(N4CCCCC4)ccc(c23)C(=O)N1CCO | -1 | 2 | 7 | 8.3* | -30 | 88* | 33*
NNC(=O)CN1C(c2ccccc2Br)=Nc2ccc(Br)cc2C1c1ccccc1 (stereo not drawn) | 1 | -3 | 7 | 9.2* | 12 | 18 | 8.7*
CC(C)Cn1cnc2c(SCc3ccccc3F)nc(N)nc21 | -2 | -7 | . | 8.9* | -4 | 95* | 35*
CN(c1cccc(NC(=O)CCSc2ccccc2)c1)S(C)(=O)=O | -2 | -3 | 0 | -1 | -5 | . | .
COc1ccc(N2CCN(CCCNC(=O)C(=O)c3c[nH]c4ccccc34)CC2)cc1 | 0 | -12 | 12 | 0 | 7 | . | .
CCc1ccc(C(=O)NCC2(c3ccccc3)CCOCC2)o1 | -1 | 12 | . | 7.8* | 6 | 95* | 25*
CCS(=O)(=O)N1Cc2ccccc2CC1C(=O)NCC12CC3CC(CC(C3)C1)C2 (stereo not drawn) | -2 | -5 | 0 | 7.7* | 0 | 13 | 8.3*
O=C(N/N=C/c1ccccn1)c1cc(C2CC2)[nH]n1 | -4 | -4 | 16 | 7.6* | 1 | 106* | 38*
CCCS(=O)(=O)NC(=O)C1(C)CCCN(C(=O)c2ccco2)C1 (stereo not drawn) | -2 | 5 | . | 0 | 0 | . | .
CCc1ccc(OCC(=O)NCc2ccco2)c(Br)c1 | 2 | 5 | 16 | 8.6* | -16 | 76* | 24*
O=C(Nc1ccccc1O)c1csc2c1CCCC2 | -1 | 2 | 31 | 11* | -3 | 119* | 44*
SMILES | MC4R barr agon | HTR2A ag | AHR activator | GAA850 FXN act | MC4R antag cAMP | GAA30 FXN cntr | FXN GAA850 conf
CC(Nc1cc(N2CCNCC2)ccc1[N+](=O)[O-])c1ccccc1 (stereo not drawn) | -1 | 1 | 9 | 8.5* | 8 | 12 | 7
C/C(=N\NC(=O)c1ccccc1)c1ccc(-n2ccnc2)cc1 | -1 | -4 | 21 | 5 | -6 | . | .
CCCCNc1nc2c(S(=O)(=O)c3ccccc3)nnn2c2ccccc12 | 2 | 0 | 4 | 1 | 20 | . | .
CCCN1CCN(C(c2cc3cc(OCC)ccc3[nH]c2=O)c2nnnn2C2CCCCC2)CC1 (stereo not drawn) | -2 | -2 | -2 | 11* | -3 | 17 | 7.9*
COc1cc(NC(C)CCCN)c2nc(C)ccc2c1Oc1ccc(F)cc1 (stereo not drawn) | 2 | -5 | . | 0 | 3 | . | .
c1ccc(COc2ccc(OCCCCN3CCCC3)cc2)cc1 | -1 | -6 | 1 | 7.6* | -2 | 83* | 33*
O=C(Nc1ncccc1O)c1ccc(S(=O)(=O)Nc2ccccc2)cc1 | -3 | -4 | 4 | 20* | 7 | 52* | 47*
CN1CCN(c2ccc(NC(=O)c3cc4ccccc4o3)cc2)CC1 | -1 | -3 | 14 | 7.7* | 4 | 138* | 39*
CN(C)CCCN1C(=O)c2cccc3c([N+](=O)[O-])ccc(c23)C1=O | -3 | 7 | 7 | 7.7* | -11 | -24 | 12*
COC(=O)c1cc(S(=O)(=O)N2CCN(c3ccccc3F)CC2)c[nH]1 | 0 | -6 | 0 | 0 | 1 | . | .
O=C(NC(=S)N1CCCCC1CO)c1cc(Br)ccc1Cl (stereo not drawn) | -4 | -8 | . | 2 | -8 | . | .
COC(=O)c1ccc(CNC(=O)c2ccc(S(=O)(=O)N3CCCC(C)C3)cc2)cc1 (stereo not drawn) | 1 | -4 | -1 | 0 | 14 | . | .
N#Cc1c(N)nc(SCc2ccncc2)c(C#N)c1-c1cccs1 | 1 | 0 | 28 | 9.9* | -31 | -8 | 6
COC(=O)[C@@]12C[C@@H](CC(=O)NCCC(C)C)C(=O)N(CCc3ccc(OC)c(OC)c3)C1=CCC(C)(C)C2 | . | 2 | . | . | . | . | .
COc1ccccc1C(=O)NC(=S)N1CCCc2ccccc21 | -2 | -1 | 24 | -3 | 5 | . | .
